ChEMBL document CHEMBL1828626, “Thiazolyl N-benzyl-substituted acetamide derivatives: synthesis, Src kinase inhibitory and anticancer activities” (2011)
Activity calls are given as the source filed them. No cut-off for these calls is given here.

What was measured:
BT-20 [1] = assay: Antiproliferative activity against human BT20 cells at 10 uM after 72 hrs relative to control; type: functional, cell-based
Method in brief: (§1)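 BT-20 in EMEM or CCRF-CEM in RPMI, with 10% FBS, at 37 °C, 5% CO2. Seeded at 5000 cells/well and exposed 72 h after seeding to 10 μM agent, in triplicate. Readout is CellTiter 96 AQueous One, 1 h, A490. Growth is given as percent of untreated control after medium-blank subtraction.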

CCRF-CEM [2] = assay: Antiproliferative activity against human CCRF-CEM cells at 10 uM after 72 hrs relative to control; type: functional, cell-based; method in brief: as §1
NIH3T3 = assay: Inhibition of constitutively active human c-SRC527F mutant-induced growth inhibition in mouse NIH3T3 cells after 3 days by MTT assay; type: cell-based
Method in brief: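 NIH3T3 cells carrying constitutively active human c-Src527F were seeded at 4500 cells/well in DMEM/10% FBS and left overnight. They were then exposed for 3 days at 37 °C to a 5-point 2-fold dilution series (n = 3). Growth % = (T−T0)/(C−T0) × 100; GI50 taken from curves.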

CCRF-CEM [3] = assay: Antiproliferative activity against human CCRF-CEM cells at 50 uM after 72 hrs relative to control; type: functional
Method in brief: (§2)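 Cells cultured in EMEM (HT-29, BT-20) or RPMI (CCRF-CEM) with 10% FBS at 37 °C, 5% CO2. Seeded at 5000 cells/well and treated 72 h after seeding with 50 μM compound, in triplicate, for 24-72 h. CellTiter 96 AQueous One reagent added for 1 h; formazan A490. Survival is (treated − medium blank)/(untreated control − blank) × 100%.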

SYF = assay: Inhibition of constitutively active human c-Src527F mutant-induced growth inhibition in src, yes and fyn-deficient mouse SYF cells after 2 days by MTT assay; type: cell-based
Method in brief: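 SYF cells (Src/Yes/Fyn knockout) re-expressing c-Src527F were plated at 3500 cells/well in DMEM/10% FBS overnight. Compound was added as a 5-point 2-fold serial dilution in triplicate for 2 days at 37 °C, 5% CO2. GI50 comes from growth % = (T−T0)/(C−T0) × 100, with T0 from day-zero wells.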

HT-29 = assay: Antiproliferative activity against c-Src overexpressing human HT-29 cells at 50 uM after 24 to 72 hrs relative to control; type: functional; method in brief: as §2
BT-20 [4] = assay: Antiproliferative activity against human BT20 cells at 50 uM after 72 hrs relative to control; type: functional; method in brief: as §2

| Structure (SMILES) | Activity (BT-20 [1]) | Activity (CCRF-CEM [2]) | GI50 (NIH3T3) | Activity (CCRF-CEM [3]) | GI50 (SYF) | Activity (HT-29) | Activity (BT-20 [4]) |
| --- | --- | --- | --- | --- | --- | --- | --- |
| COc1cccc2c1C(=O)c1c(O)c3c(c(O)c1C2=O)C[C@@](O)(C(=O)CO)C[C@@H]3O[C@H]1C[C@H](N)[C@H](O)[C@H](C)O1 | Active | Active | – | – | – | – | – |
| O=C(Cc1csc(-c2ccc(OCCN3CCOCC3)cc2)n1)NCc1ccc(Cl)c(Cl)c1 | – | – | 12.3 µM | 69% | 12.5 µM | 54% | – |
| Cc1ccc(CNC(=O)Cc2csc(-c3ccc(OCCN4CCOCC4)cc3)n2)cc1 | – | – | 4.76 µM | 61% | 7.23 µM | 54% | – |
| O=C(Cc1csc(-c2ccc(OCCN3CCOCC3)cc2)n1)NCc1ccc(F)cc1 | – | – | 1.49 µM | 71% | 2.51 µM | 54% | – |
| O=C(Cc1ccc(-c2ccc(OCCN3CCOCC3)cc2)cn1)NCc1ccccc1 | – | – | 0.023 µM | – | 0.039 µM | – | – |
| O=C(Cc1csc(-c2ccc(OCCN3CCOCC3)cc2)n1)NCc1ccccc1Cl | – | – | 7.93 µM | 30% | 13 µM | – | 30% |
| O=C(Cc1csc(-c2ccc(OCCN3CCOCC3)cc2)n1)NCc1ccccc1 | – | – | 1.34 µM | 30% | 2.3 µM | – | 30% |
